Results as given in ChEMBL document CHEMBL1143019, “Hybrid molecules of estrone: new compounds with potential antibacterial, antifungal, and antiproliferative activities” (2007).
Converted amounts (≈) assume the structure as drawn.

Experiments:
Candida albicans [1] = experiment: Antifungal activity against Candida albicans ATCC 44859 after 24 hrs; type: functional; conditions: ATCC 44859, 24 h
Outline: (§1)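 Modified NCCLS M27-A broth microdilution with clinical isolates subcultured on Sabouraud dextrose agar. Suspensions diluted 1:50 in RPMI 1640 to give a final inoculum of 0.5–2.5×10³ CFU/mL for yeasts or 0.5–5×10⁴ CFU/mL for molds. The RPMI had L-glutamine, no bicarbonate, and 0.165 M MOPS to pH 7.0. Twofold dilutions from 250 to 0.49. Plates held at 35 °C, humid, without agitation. MIC is the lowest concentration giving ≥80% inhibition versus drug-free control, read at 24 and 48 h.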

Trichophyton benhamiae [2] = experiment: Antifungal activity against Trichophyton mentagrophytes 445 after 120 hrs; type: functional, Arthroderma benhamiae
Outline: (§2)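 Same modified M27-A microdilution with the mold inoculum of 0.5–5×10⁴ CFU/mL. Medium was RPMI 1640 with L-glutamine, no bicarbonate, and 0.165 M MOPS at pH 7.0. Twofold dilutions from 250 to 0.49. Incubated at 35 °C in a humid atmosphere.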

Lichtheimia corymbifera [3] = experiment: Antifungal activity against Absidia corymbifera 272 after 48 hrs; type: functional; outline: as §1
Candida tropicalis [4] = experiment: Antifungal activity against Candida tropicalis 156 after 24 hrs; type: functional; outline: as §1
Mycobacterium kansasii [5] = experiment: Antimicrobial activity against Mycobacterium kansasii My 235/80 after 21 days; type: functional; conditions: 504 h
Outline: (§3)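 Run in Šula semisynthetic liquid medium containing bovine serum. Compounds added as DMSO solutions at final concentrations of […]. Each strain was also inoculated onto Löwenstein–Jensen medium to control inoculum sterility and growth.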

Pichia kudriavzevii [6] = experiment: Antifungal activity against Candida krusei E28 after 24 hrs; type: functional; outline: as §1
Trichophyton benhamiae [7] = experiment: Antifungal activity against Trichophyton mentagrophytes 445 after 72 hrs; type: functional, Arthroderma benhamiae; outline: as §2
Candida albicans [8] = experiment: Antifungal activity against Candida albicans ATCC 44859 after 48 hrs; type: functional; conditions: ATCC 44859, 48 h; outline: as §1
Trichosporon beigelii [9] = experiment: Antifungal activity against Trichosporon beigelii 1188 after 48 hrs; type: functional; outline: as §1
Nakaseomyces glabratus [10] = experiment: Antifungal activity against Candida glabrata 20/I after 48 hrs; type: functional; outline: as §1
Pichia kudriavzevii [11] = experiment: Antifungal activity against Candida krusei E28 after 48 hrs; type: functional; outline: as §1
Mycobacterium kansasii [12] = experiment: Antimicrobial activity against Mycobacterium kansasii My 6509/96 after 21 days; type: functional; conditions: 504 h; outline: as §3
Lichtheimia corymbifera [13] = experiment: Antifungal activity against Absidia corymbifera 272 after 24 hrs; type: functional; outline: as §1
Aspergillus fumigatus [14] = experiment: Antifungal activity against Aspergillus fumigatus 231 after 24 hrs; type: functional; outline: as §1
Aspergillus fumigatus [15] = experiment: Antifungal activity against Aspergillus fumigatus 231 after 48 hrs; type: functional; outline: as §1
Trichosporon beigelii [16] = experiment: Antifungal activity against Trichosporon beigelii 1188 after 24 hrs; type: functional; outline: as §1
[17] = test system: Mycobacterium tuberculosis; experiment: Antimicrobial activity against Mycobacterium tuberculosis My 331/88 after 21 days; type: functional; conditions: 504 h
L929 = experiment: Antiproliferative activity against mouse L929 cells after 72 hrs; type: functional; conditions: L929, 72 h
Outline: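 About 10,000 adherent cells per well in RPMI 1640 with 10% heat-inactivated FBS and penicillin/streptomycin, without HEPES. Exposed to 10 concentrations for 72 h at 37 °C in humidified 5% CO₂. Monolayers fixed with glutaraldehyde, stained 15 min with 0.05% methylene blue, and eluted with 0.33 N HCl; OD read at 630 nm. GI50 derived from dose–response curves relative to control.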

HeLa = experiment: Cytotoxicity against human HeLa cells after 72 hrs; type: functional; conditions: for CC50: Homo sapiens, HeLa, 72 h
Outline: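 About 10,000 cells per well in RPMI 1640 were preincubated 48 h without compound. The 10 test concentrations were then applied onto the monolayers and incubated 72 h at 37 °C in humidified 5% CO₂. Monolayers fixed with glutaraldehyde, stained with 0.05% methylene blue, and eluted with 0.33 N HCl; optical density measured at 630 nm.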

Nakaseomyces glabratus [18] = experiment: Antifungal activity against Candida glabrata 20/I after 24 hrs; type: functional; outline: as §1
Mycobacterium kansasii [19] = experiment: Antimicrobial activity against Mycobacterium kansasii My 235/80 after 14 days; type: functional; conditions: 336 h; outline: as §3
Candida tropicalis [20] = experiment: Antifungal activity against Candida tropicalis 156 after 48 hrs; type: functional; outline: as §1
K562 = experiment: Antiproliferative activity against human K562 cells after 72 hrs; type: functional; conditions: K562, 72 h
Outline: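 About 10,000 suspension cells per well in RPMI 1640 with 10% heat-inactivated FBS and penicillin/streptomycin, without HEPES. Exposed to 10 concentrations for 72 h at 37 °C in humidified 5% CO₂. Wells diluted 1:50 in CASYTON and counted electronically, each result the mean of three successive counts. GI50 is where the concentration–response curve crosses 50% of control cell count.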

Mycobacterium kansasii [21] = experiment: Antimicrobial activity against Mycobacterium kansasii My 6509/96 after 7 days; type: functional; conditions: 168 h; outline: as §3
Mycobacterium kansasii [22] = experiment: Antimicrobial activity against Mycobacterium kansasii My 235/80 after 7 days; type: functional; conditions: 168 h; outline: as §3
Mycobacterium kansasii [23] = experiment: Antimicrobial activity against Mycobacterium kansasii My 6509/96 after 14 days; type: functional; conditions: 336 h; outline: as §3
[24] = test system: Mycobacterium tuberculosis; experiment: Antimicrobial activity against Mycobacterium tuberculosis My 331/88 after 14 days; type: functional; conditions: 336 h
Mycobacterium avium [25] = experiment: Antimicrobial activity against Mycobacterium avium My 330/88 after 14 days; type: functional; conditions: 336 h
Mycobacterium avium [26] = experiment: Antimicrobial activity against Mycobacterium avium My 330/88 after 21 days; type: functional; conditions: 504 h

For C[C@]12CC[C@@H]3c4ccc(OCCCCCCCSc5nnnn5-c5ccc(Cl)c(Cl)c5)cc4CC[C@H]3[C@@H]1CCC2=O, the MIC (Candida albicans [1]) was > 250 µM, the MIC (Trichophyton benhamiae [2]) was > 250 µM and the MIC (Lichtheimia corymbifera [3]) was > 250 µM. For the same compound, the MIC (Candida tropicalis [4]) was > 250 µM, the MIC (Mycobacterium kansasii [5]) was > 500 µM and the MIC (Pichia kudriavzevii [6]) was > 250 µM. For the same compound, the MIC (Trichophyton benhamiae [7]) was > 250 µM, the MIC (Candida albicans [8]) was > 250 µM and the MIC (Trichosporon beigelii [9]) was > 250 µM. The MIC (Nakaseomyces glabratus [10]) was > 250 µM, the MIC (Pichia kudriavzevii [11]) was > 250 µM and the MIC (Mycobacterium kansasii [12]) was > 500 µM. The MIC (Lichtheimia corymbifera [13]) was > 250 µM, the MIC (Aspergillus fumigatus [14]) was 250 µM (≈ 153 µg/mL) and the MIC (Aspergillus fumigatus [15]) was > 250 µM. For the same compound, the MIC (Trichosporon beigelii [16]) was > 250 µM, the MIC [17] was > 500 µM and the GI50 (L929) was > 50 µg/mL. For the same compound, the CC10 (HeLa) was 50 µg/mL (≈ 81.5 µM), the CC50 (HeLa) was > 50 µg/mL and the MIC (Nakaseomyces glabratus [18]) was > 250 µM. The MIC (Mycobacterium kansasii [19]) was > 500 µM, the MIC (Candida tropicalis [20]) was > 250 µM and the GI50 (K562) was > 50 µg/mL.

In the case of Clc1ccc(-n2nnnc2SCc2ccccc2)cc1, the MIC (Candida albicans [1]) is reported as > 250 µM, the MIC (Trichophyton benhamiae [2]) is reported as 62.5 µM (≈ 18.9 µg/mL) and the MIC (Mycobacterium kansasii [21]) is reported as 16 µM (≈ 4.84 µg/mL). The MIC (Lichtheimia corymbifera [3]) was > 250 µM, the MIC (Candida tropicalis [4]) was > 250 µM and the MIC (Pichia kudriavzevii [6]) was > 250 µM. For the same compound, the MIC (Trichophyton benhamiae [7]) was 31.3 µM (≈ 9.48 µg/mL), the MIC (Candida albicans [8]) was > 250 µM and the MIC (Trichosporon beigelii [9]) was > 250 µM. The MIC (Mycobacterium kansasii [22]) was 16 µM (≈ 4.84 µg/mL), the MIC (Mycobacterium kansasii [23]) was 16 µM (≈ 4.84 µg/mL) and the MIC (Nakaseomyces glabratus [10]) was > 250 µM. The MIC [24] was 16 µM (≈ 4.84 µg/mL), the MIC (Pichia kudriavzevii [11]) was > 250 µM and the MIC (Mycobacterium avium [25]) was 62.5 µM (≈ 18.9 µg/mL). For the same compound, the MIC (Lichtheimia corymbifera [13]) was > 250 µM, the MIC (Aspergillus fumigatus [14]) was 62.5 µM (≈ 18.9 µg/mL) and the MIC (Aspergillus fumigatus [15]) was 62.5 µM (≈ 18.9 µg/mL). For the same compound, the MIC (Trichosporon beigelii [16]) was > 250 µM, the GI50 (L929) was 16.7 µg/mL (≈ 55.2 µM) and the CC10 (HeLa) was 5 µg/mL (≈ 16.5 µM). For the same compound, the CC50 (HeLa) was 50 µg/mL (≈ 165 µM), the MIC (Nakaseomyces glabratus [18]) was > 250 µM and the MIC (Mycobacterium kansasii [19]) was 32 µM (≈ 9.69 µg/mL). The MIC (Candida tropicalis [20]) was > 250 µM and the GI50 (K562) was > 50 µg/mL.

With Cc1ccc(-n2nnnc2S)cc1 the MIC (Mycobacterium kansasii [21]) was 500 µM (≈ 96.1 µg/mL), the MIC (Mycobacterium kansasii [5]) was > 500 µM and the MIC (Mycobacterium kansasii [22]) was 500 µM (≈ 96.1 µg/mL). The MIC (Mycobacterium kansasii [23]) was 500 µM (≈ 96.1 µg/mL), the MIC [24] was 500 µM (≈ 96.1 µg/mL) and the MIC (Mycobacterium avium [25]) was 500 µM (≈ 96.1 µg/mL). The MIC (Mycobacterium kansasii [12]) was > 500 µM, the MIC [17] was > 500 µM and the GI50 (L929) was > 50 µg/mL. The CC10 (HeLa) was 33 µg/mL (≈ 172 µM), the CC50 (HeLa) was > 50 µg/mL and the MIC (Mycobacterium kansasii [19]) was > 500 µM. The MIC (Mycobacterium avium [26]) was > 500 µM and the GI50 (K562) was 42.8 µg/mL (≈ 223 µM).
